Experimental findings from ChEMBL document CHEMBL1136924 (J Med Chem, 2009) are described below.

Active and inactive are the calls of the source. No cut-off for these calls is given here.

The subject of data set [1] is Rattus norvegicus. Description: Antagonist activity at 5HT3 receptor in urethane-anesthetized Sprague-Dawley rat assessed as attenuation of 1-phenylbiguanide-induced bradycardia at 50 ug/kg, iv administered 5 mins before 1-phenylbiguanide challenge measured after 30 mins post-treatment by von Bezold-Jarisch reflex test. The arrangement: scale not given: the % may be the effect or the level left. Type of data set: functional.

The subject of data set [2] is Rattus norvegicus. Briefly: Antagonist activity at 5HT3 receptor in iv dosed urethane-anesthetized Sprague-Dawley rat assessed as inhibition of 1-phenylbiguanide-induced bradycardia administered 5 mins before 1-phenylbiguanide challenge measured after 5 to 30 mins post-treatment by von Bezold-Jarisch reflex test. Type of data set: functional.
The target in data set [3] is T1, 5-hydroxytryptamine receptor 3A (Cavia porcellus) (UniProt O70212).
T1 sequence (whole entry): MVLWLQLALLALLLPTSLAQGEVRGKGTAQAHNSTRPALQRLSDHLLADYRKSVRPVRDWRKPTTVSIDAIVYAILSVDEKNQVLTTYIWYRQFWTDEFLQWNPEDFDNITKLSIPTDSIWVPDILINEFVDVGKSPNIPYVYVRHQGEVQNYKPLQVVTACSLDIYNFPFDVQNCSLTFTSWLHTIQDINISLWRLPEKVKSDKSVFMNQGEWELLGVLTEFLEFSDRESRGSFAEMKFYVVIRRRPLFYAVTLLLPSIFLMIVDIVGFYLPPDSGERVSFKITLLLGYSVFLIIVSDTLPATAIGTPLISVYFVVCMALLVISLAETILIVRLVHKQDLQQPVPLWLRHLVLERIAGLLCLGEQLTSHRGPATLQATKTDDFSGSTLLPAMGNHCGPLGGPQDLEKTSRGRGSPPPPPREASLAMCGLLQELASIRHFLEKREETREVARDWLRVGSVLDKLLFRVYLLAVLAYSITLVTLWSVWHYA
Briefly: Agonist activity at 5HT3 receptor in spontaneously beating guinea pig right atrium assessed as positive chronotropic potency at 100 uM. Type of data set: functional, tissue-based. The settings on record: Cardiac atrium. In outline: (§1)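 Guinea pig left and right atria were hung in a 15 mL bath of PSS (pH 7.4, 95% O2-5% CO2, 35 °C) with ketanserin 1 µM. The right atrium beat spontaneously; the left was paced at 1 Hz. Cumulative doses (0.1-100 µM; DMSO ≤0.3%) were added after 45-60 min stabilization. Rate or isometric force was recorded. EC50 came from Probit analysis, n≥4. Intrinsic activity was taken relative to 5-HT.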

For data set [4], the target named is T1, 5-hydroxytryptamine receptor 3A (Cavia porcellus). Briefly: Agonist activity at 5HT3 receptor in guinea pig thoracic aorta assessed as positive contractility potency at 100 uM. It is filed as functional, tissue-based. An outline of the steps:
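Guinea pig aortic helicoidal strips in PSS at 35 °C, aerated, under 1 g resting force, washed every 20 min for 1 h. Compounds added cumulatively 0.1-100 µM (DMSO vehicle); isometric contraction recorded.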

Data set [5] deals with T2, 5-hydroxytryptamine receptor 3A (Rattus norvegicus, UniProt P35563).
T2 sequence (P35563 whole entry): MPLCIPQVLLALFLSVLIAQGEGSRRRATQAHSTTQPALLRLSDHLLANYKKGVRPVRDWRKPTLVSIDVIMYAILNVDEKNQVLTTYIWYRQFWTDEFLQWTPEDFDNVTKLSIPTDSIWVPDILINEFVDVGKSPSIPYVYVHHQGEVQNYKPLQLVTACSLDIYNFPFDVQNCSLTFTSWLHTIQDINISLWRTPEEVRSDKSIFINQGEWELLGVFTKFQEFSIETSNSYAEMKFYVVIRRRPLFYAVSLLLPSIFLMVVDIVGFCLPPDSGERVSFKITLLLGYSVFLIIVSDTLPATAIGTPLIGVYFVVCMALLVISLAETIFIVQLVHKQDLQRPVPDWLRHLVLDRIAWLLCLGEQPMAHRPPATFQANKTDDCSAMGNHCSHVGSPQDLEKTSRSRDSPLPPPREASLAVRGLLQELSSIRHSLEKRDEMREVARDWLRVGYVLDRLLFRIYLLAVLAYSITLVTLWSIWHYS
Briefly: Displacement of [3H]LY278584 from 5HT3 receptor in rat cortical homogenate. On the technique in general: In a radioligand displacement assay an active substance lowers the binding of a labelled ligand.

Data set [6] deals with T1, 5-hydroxytryptamine receptor 3A (Cavia porcellus). Description: Agonist activity at 5HT3 receptor in voltage-stimulated guinea pig left atrium assessed as positive inotropic potency at 100 uM. It is filed as functional, tissue-based. The settings on record: Cardiac atrium. An outline of the steps: as §1
For data set [7], the target named is T3, 5-hydroxytryptamine receptor 3A (Cavia porcellus, UniProt O70212).
T3 sequence (O70212 whole entry): T1 sequence (whole entry)
Briefly: Antagonist activity at 5HT3 receptor in spontaneously beating guinea pig right atrium assessed as inhibition of serotonin-induced maximum response by noncompetitive binding assay. It is filed as tissue-based, Cardiac atrium. In outline: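 Spontaneously beating guinea pig right atrium; 5-HT concentration-response curves (0.001-1.0 µM) before and after 30 min antagonist exposure at three concentrations. IC50 is inhibition of 50% of maximal 5-HT response, Probit analysis, n = 4-6.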

A short description of data set [8]: Ratio of drug level in brain to plasma in rat at 5 mg/kg. Type of data set: ADME, organism-based. The arrangement: dose 5 mg/kg.

Consider `NC(=O)CN1CCN(c2nc3cc(F)ccc3n3cccc23)CC1`, for which the Activity in data set [1] is recorded as 35%. Further, the ID50 entry in data set [2] was “Dose-dependent effect”. In addition, the ED50 in data set [2] (read-out: ID50 (the source's name)) was 0.075 mg/kg. Further, the pD2 entry in data set [3], in data set [4] and in data set [6] was “inactive” each time. In data set [5], this molecule displayed a Ki of 0.0073 µM. Moreover, the IC50 in data set [7] was 11.2 µM.
For `O=C(O)CN1CCN(c2nc3cccc(F)c3n3cccc23)CC1`, the Kp in data set [8] is 0.1.

The Ki is a measure of affinity in units of concentration, obtained from inhibition or displacement. A word on the IC50: it is the midpoint of a concentration-inhibition curve. As a reminder, the Kp is tissue or fluid exposure divided by exposure in the circulation.
